# HKDC1 inhibitor: HKDC1 hexokinase inhibitors, primary screen, biochemical, fluorescence, uHTS; recombinant HKDC1, G6PDH/diaphorase resazurin coupled fluorescence; inhibition, % at 20 µM; hit rate 0.16% among 340,000;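 active means inhibition above about 35% when tested at 20 µM, limit read from the data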;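 further: plate controls were DMSO wells with enzyme for no effect and DMSO wells lacking enzyme for full effect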
# Target sequence (Q2TB90 whole entry, looked up): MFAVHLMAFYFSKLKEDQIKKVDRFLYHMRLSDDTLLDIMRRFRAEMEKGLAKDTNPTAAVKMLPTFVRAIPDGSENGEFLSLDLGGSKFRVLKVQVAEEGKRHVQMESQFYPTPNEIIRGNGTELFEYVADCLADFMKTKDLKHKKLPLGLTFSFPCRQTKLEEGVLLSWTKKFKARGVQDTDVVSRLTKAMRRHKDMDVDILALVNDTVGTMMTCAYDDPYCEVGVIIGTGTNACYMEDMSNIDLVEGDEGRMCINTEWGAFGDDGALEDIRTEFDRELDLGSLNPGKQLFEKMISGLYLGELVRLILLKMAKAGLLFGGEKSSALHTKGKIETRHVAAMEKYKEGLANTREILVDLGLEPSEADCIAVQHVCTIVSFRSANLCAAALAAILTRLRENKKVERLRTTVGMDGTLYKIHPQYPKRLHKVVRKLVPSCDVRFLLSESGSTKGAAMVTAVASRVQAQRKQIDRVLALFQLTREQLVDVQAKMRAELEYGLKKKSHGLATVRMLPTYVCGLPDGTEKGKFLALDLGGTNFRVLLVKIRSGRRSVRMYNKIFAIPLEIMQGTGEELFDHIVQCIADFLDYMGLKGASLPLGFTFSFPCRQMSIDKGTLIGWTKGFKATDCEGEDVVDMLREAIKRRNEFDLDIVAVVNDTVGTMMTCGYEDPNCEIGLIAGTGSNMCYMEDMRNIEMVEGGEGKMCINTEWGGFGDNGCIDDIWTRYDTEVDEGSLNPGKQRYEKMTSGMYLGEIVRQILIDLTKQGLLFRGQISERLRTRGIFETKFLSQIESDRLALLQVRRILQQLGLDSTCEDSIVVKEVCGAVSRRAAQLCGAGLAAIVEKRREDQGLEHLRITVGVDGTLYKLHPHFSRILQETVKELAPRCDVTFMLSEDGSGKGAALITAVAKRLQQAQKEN
#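 Assay system: recombinant HKDC1 hexokinase; detection: coupled resazurin fluorescence, excitation 525 nm, emission 613 nm; benchmarks: DMSO-plus-enzyme-mix negative control, buffer-substituted positive control; compound dosing: single 20 µM dose; schedule: 90 min at room temperature in dark; also added: glucose plus 1 mM ATP as hexokinase substrates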
# PfG6PD inh: PfG6PD enzyme inhibitors, primary screen, biochemical, fluorescence intensity, uHTS; PfGluPho enzyme, NADPH resazurin-diaphorase fluorescence; inhibition, % at 20 µM; hit rate 0.78% among 350,000; AID 504690, 2011;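 active means inhibition reaching at least a set limit at 20 µM in the primary screen, cut at about 59% in these data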;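 further: 0% = DMSO wells with substrate and 100% = DMSO wells lacking glucose-6-phosphate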
# Diaphorase inh: diaphorase inhibitors and chemical oxidizers, primary screen, counter-screen for diaphorase-coupled primary assays, biochemical, uHTS, resorufin fluorescence | diaphorase resazurin-to-resorufin fluorescence, NADH, 16 min; bacterial (C. kluyveri) enzyme, not human | hit rate 0.69% among 190,000 | inhibition, % at 20 µM;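 active means primary screen inhibition at 20 µM above a set limit, cut at about 50% in these data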;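 further: plate controls were DMSO with full reaction for no effect and wells lacking NADH for full effect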
#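 Assay system: diaphorase enzyme from Clostridium kluyveri. Quantity: enzyme working solution with 0.14 U/mL diaphorase. Schedule: reaction incubation of 16 min at room temperature. Technique: resorufin fluorescence, excitation 544 nm, emission 590 nm. Controls: No-NADH positive control and DMSO neutral control.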
# Diaph act CS: compounds boosting diaphorase resazurin reduction – biochemical, uHTS, resorufin fluorescence, counter-screen for diaphorase-coupled primary assays, primary screen; Diaphorase/resazurin coupled assay, 16 min; active compounds read high; 1 = vehicle wells, 0 = NADH-free wells; activation factor at 20 µM; hit rate 0.005% among 190,000;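 active means diaphorase activity raised at least twofold by the compound at 20 µM; inactive means activation factor below 2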
#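 Material: purified diaphorase enzyme from Clostridium kluyveri; Also added: 0.114 mM NADH and 0.1 mM resazurin, final amounts; Doses: single compound dose of 20 µM, 1% DMSO final; Times: 16 min enzyme reaction, ambient temperature; Detection: resorufin fluorescence, excitation 544 nm, emission 590 nm; Measure: increased resorufin signal from activators or reducing compounds.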
# G6PDH CS: L. mesenteroides G6PDH inhibitors, counter-screen for G6PDH-coupled screening assays, biochemical, Leuconostoc mesenteroides enzyme; AID 1020, 2008; hit rate 0.12% among 200,000; Purified L. mesenteroides G6PDH, diaphorase/resazurin coupled fluorescence, 45 min; glucose-6-phosphate dehydrogenase [Leuconostoc mesenteroides]; inhibition, % at 5 µM; in the data active means inhibition above about 50%
# HKDC1 act conf: HKDC1 hexokinase activators, confirmation, biochemical, single concentration; shares compounds with HKDC1 inhibitor; recombinant HKDC1, G6PDH/diaphorase resazurin fluorescence; active compounds read low; inhibition, % at 20 µM; hit rate 14% among 740; AID 504708, 2011;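 active means inhibition at or below a set negative limit, negative inhibition meaning the enzyme was activated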
# Active calls of the source: *; nt = no result given. A selection: hits, their analogues and other compounds. The true share with any hit is near 1.2%.
SMILES,HKDC1 inhibitor,PfG6PD inh,Diaphorase inh,Diaph act CS,G6PDH CS,HKDC1 act conf
Cc1cnc(C2OCCO2)c2cccc(N)c12,nt,50.6,nt,nt,nt,nt
COc1ccc(C=Nc2ccc3[nH]ncc3c2)c(O)c1,10.5,21.8,65.5*,0.3,40.4,nt
O=C1/C(=C\c2ccco2)SC(=S)N1C1CCS(=O)(=O)C1 (configuration not stated),1.4,34.4,nt,nt,nt,nt
O=C(O)c1cc(O)c2c(c1)C(=O)c1cccc(O)c1C2=O,40.2*,-29.6,32.4,0.7,37.5,-2.0
O=C(N/N=C\c1cc([N+](=O)[O-])ccc1N1CCOCC1)c1ccccn1,-2.4,6.7,16.3,0.8,-5.0,nt
C/C(CCc1ccc2c(c1)OCO2)=N\NC(=O)c1ccccc1,-5.1,1.8,10.1,0.9,2.4,nt
O=C(N/N=C\c1ccccc1)c1sccc1-n1cccc1,-3.0,45.2,3.9,1,9.8,nt
CCOc1ccc(-c2n[nH]c(C)c2-c2ccccc2OC)c(O)c1,-0.7,17.2,11.5,0.9,14.1,nt
CN(C)c1ccc(C=c2c3ccccc3n3c2cc(-c2ccccc2)[n+]3C)cc1,37.0*,49.1,nt,nt,nt,23.2
Cc1ccc(Sc2ccc(/C=C3/C(=O)NN(c4ccccc4)C3=O)o2)cc1,35.1*,-18.4,nt,nt,nt,20.2
O=C(O)c1ccccc1-c1c2cc(I)c(=O)c(I)c-2oc2c(I)c(O)c(I)cc12,68.6*,-121.9,nt,nt,nt,43.5
Cc1n[nH]c(=O)c2c(NC(=O)CSc3nnc(-c4ccco4)n3C)oc(C)c12,-5.8,4.8,nt,nt,nt,nt
Nc1cccc2nsnc12,20.8,43.8,nt,nt,nt,nt
O=C(O)c1[nH]c2ccccc2c1C(c1cc(Cl)cc([N+](=O)[O-])c1O)c1c(C(=O)O)[nH]c2ccccc12,37.8*,-37.5,nt,nt,nt,32.1
Cc1cc2cc(C(c3nnnn3CC3CCCO3)N3CCCc4ccccc43)c(=O)[nH]c2cc1C (configuration not stated),13.5,-1.8,49.6,0.5,22.0,nt
CC[C@@H](NS(=O)(=O)c1ccc(C)cc1)C(=O)Oc1ccc2c3c(c(=O)oc2c1)CCC3,34.2,40.0,17.8,0.8,-12.0,1.1
C[C@H]1CN([C@@H](C)CO)C(=O)CCCn2nncc2CO[C@H]1CN(C)C(=O)NC1CCCCC1,nt,4.1,nt,nt,nt,nt
Cc1cc(C)cc(Nc2cc(=O)n(C3CCCCC3)c(=O)[nH]2)c1,5.4,-3.8,16.9,0.8,2.2,nt
Cc1cc(Oc2ccc(C(C)(C)C)cc2)nc(N2CCOCC2)n1,33.5,35.4,14.4,0.9,3.8,-37.0*
CCCCC[C@H](O)/C=C/[C@@H]1[C@@H](C/C=C\CCCC(=O)OC)[C@@H](O)C[C@H]1O,77.4*,11.8,9.9,0.9,-3.3,61.0
CCN(c1ccccc1)S(=O)(=O)c1ccc(Cl)c(NC(=O)CSc2nc(N)cc(=O)[nH]2)c1,nt,-24.9,nt,nt,nt,nt
O=C1C=C(Nc2ccccc2)C(=O)c2ccccc21,12.2,-6.4,17.6,0.8,24.6,nt
CCC/C=C/c1ccc(CN2C(C)C(=O)N(Cc3cn(CCC4OCCCO4)nn3)CCS2(=O)=O)cc1 (configuration not stated),nt,-2.5,nt,nt,nt,nt
CC(=O)C1=C(c2cccc([N+](=O)[O-])c2)N(C(C)=O)n2c(C)nnc2S1,-307.8,-26.1,-3.0,1,3.4,-387.4*
COc1ccc(COn2nnc3ccc(S(=O)(=O)N4CCOCC4)cc32)cc1F,0.6,-4.6,nt,nt,nt,nt
SMILES,HKDC1 inhibitor,PfG6PD inh,Diaphorase inh,Diaph act CS,G6PDH CS,HKDC1 act conf
CCOc1ccc2c(c1)C(NC(C)=O)C(=O)N2CCN1CCOCC1 (configuration not stated),82.3*,17.4,nt,nt,nt,60.9
O=S(=O)(c1cccc(COc2ccc(Cl)cc2Cl)c1)N1CCOCC1,38.6*,22.8,nt,nt,nt,-37.1
COc1ccc(CN(C)CCCn2ccc(NC(=O)OCc3ccccc3)nc2=O)cc1OC,nt,19.9,nt,nt,nt,nt
Cc1cccc(NC(=O)C(C)OC(=O)CNC(=O)C2CCCCC2)c1 (configuration not stated),nt,-11.7,nt,nt,nt,nt
CCCC[n+]1ccn(C2=C([O-])c3ccccc3C(=O)/C2=N\S(=O)(=O)c2ccc(Br)cc2)c1,2.2,56.5,-18.7,1.2,47.8,nt
COC(=O)c1c(NC(C)=O)sc(Cc2ccccc2)c1C,-77.4,28.0,9.7,0.9,3.0,-37.8*
CC(C)(C)S(=O)N1Cc2cc(CO)ccc2[C@H]1CCO (some centres not stated),nt,0.0,nt,nt,nt,nt
COc1cc2c(cc1OC)C(c1cc(Br)ccc1F)N(C(=O)CCl)CC2 (configuration not stated),37.8*,6.7,nt,nt,nt,19.3
COc1cccc(S(=O)(=O)N(C)C[C@H]2OCc3cnnn3CCCC(=O)N([C@H](C)CO)C[C@@H]2C)c1,nt,0.7,nt,nt,nt,nt
Oc1ccc(O)c(Cc2nc3ccccc3[nH]2)c1,54.3*,31.7,11.5,0.9,5.4,56.0
CCc1nc2sc3c(=O)[nH]cnc3c2c2c1CSC(C)(C)C2,37.4*,28.8,nt,nt,nt,30.5
CC(C)n1c(O)c(N=NC(=O)CNC(=O)CCc2ccccc2)c2ccccc21,0.4,6.2,nt,nt,nt,nt
COc1ccccc1-c1cc2nc(-c3ccccc3)cc(N3CCN(C(=O)c4ccco4)CC3)n2n1,nt,25.0,nt,nt,nt,nt
NC(=NCc1ccc2c(c1)OCO2)NC(=O)c1ccccc1,29.4,32.1,10.3,0.9,4.8,16.7
Cc1cc(C)n(Cc2ccc(C(=O)N/N=C/c3ccc(-c4ccc([N+](=O)[O-])cc4)o3)o2)n1,66.0*,11.1,nt,nt,nt,31.3
N#CC(C#N)=Cc1cc2ccccc2nc1N1CCCCC1,37.9*,8.7,6.7,0.9,5.8,16.8
CCOc1ccc(CCNC(=O)COC(=O)COc2ccc(C#N)cc2)cc1OCC,-4.7,0.5,nt,nt,nt,nt
CCc1nc2ccccc2n1Cc1ccc(OC)c(OC)c1,-5.4,6.3,15.8,0.8,6.0,nt
O=C(NNC(=S)NC(=O)c1ccccc1[N+](=O)[O-])c1ccccc1[N+](=O)[O-],-14.0,-19.9,8.1,0.9,9.8,nt
CC(=NNC(=S)N1CC2CCC(CC2)C1)c1ccncn1,-54.1,25.3,nt,nt,nt,-61.4*
COc1cc(/C=C2/C(=O)NN(c3ccc(Cl)c(Cl)c3)C2=O)cc([N+](=O)[O-])c1O,49.6*,-11.8,nt,nt,nt,33.1
O=c1cc(O)sc2ccccc12,42.9*,-4.2,13.1,0.9,5.4,-16.1
C=CCNC(=S)N/N=C(\C)c1ccccn1,-43.5,36.5,-11.8,1.1,10.2,-5.8
COc1ccc(CNCCCn2cnc3c(SC)ncnc32)cc1,nt,-19.6,nt,nt,nt,nt
CCN(CC(=O)Nc1cccc(OC)c1)C(=O)C1CC(=O)N(Cc2ccccc2Cl)C1 (configuration not stated),nt,-12.4,nt,nt,nt,nt
COc1ccc(Nc2ccnc3ccccc23)cc1,-3.2,11.9,-12.8,1.1,-0.3,nt

# Assay outcomes as filed in PubChem.
